Results as given in ChEMBL document CHEMBL3259670, “Discovery of 1-aryloxyethyl piperazine derivatives as Kv1.5 potassium channel inhibitors (part I)” (Eur J Med Chem, 2014).
Where a name gives a salt, the structure may show the parent alone. Active and inactive are the calls of the source. The rule behind the calls is not given here.

Each compound was assayed against T1, Potassium voltage-gated channel subfamily A member 5 (Homo sapiens, UniProt P22460) (assay: Inhibition of human Kv1.5 channel expressed in HEK293 cells by whole cell patch clamp assay). Conditions: not given.
Type: cell-based
In short: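 Whole-cell patch clamp was done on transfected HEK293 cells, harvested by trypsin and used the same day, with 4–6 MΩ pipettes at 25 °C. IKur was elicited by 500-ms steps to +60 mV from a −80 mV holding potential at 0.1 Hz. Compound was applied at least 5 min after current stabilization. IC50 came from cell-by-cell Hill fits, with at least 3 cells per concentration; mean ± SD.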

T1 sequence (P22460 whole entry): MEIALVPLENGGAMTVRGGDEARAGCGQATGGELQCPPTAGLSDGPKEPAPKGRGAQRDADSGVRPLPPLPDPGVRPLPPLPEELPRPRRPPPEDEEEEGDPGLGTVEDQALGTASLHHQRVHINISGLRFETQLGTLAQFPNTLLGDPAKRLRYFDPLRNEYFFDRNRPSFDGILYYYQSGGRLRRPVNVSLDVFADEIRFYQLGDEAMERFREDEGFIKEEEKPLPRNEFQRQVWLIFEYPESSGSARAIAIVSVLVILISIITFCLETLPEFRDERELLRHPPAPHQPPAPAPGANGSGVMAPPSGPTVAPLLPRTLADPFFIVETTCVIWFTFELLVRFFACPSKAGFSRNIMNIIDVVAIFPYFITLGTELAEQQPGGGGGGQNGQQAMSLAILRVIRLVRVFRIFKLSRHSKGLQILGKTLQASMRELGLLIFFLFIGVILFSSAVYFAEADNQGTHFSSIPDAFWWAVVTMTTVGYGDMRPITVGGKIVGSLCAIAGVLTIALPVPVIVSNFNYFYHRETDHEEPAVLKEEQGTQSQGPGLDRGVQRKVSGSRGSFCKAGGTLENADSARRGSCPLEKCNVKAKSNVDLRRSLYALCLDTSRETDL

SMILES	IC50 [µM]
O=C(CN1CCN(CCOc2ccccc2)CC1)Nc1ccccc1Cl	29.4
COc1ccc(NC(=O)CN2CCN(CCOc3ccccc3)CC2)cc1	10.1
COc1ccc(C(=O)N2CCN(CCOc3ccccc3)CC2)cc1	16.1
O=C(CN1CCN(CCOc2ccc(Cl)cc2)CC1)Nc1nccs1	5.18
O=C(c1cccs1)N1CCN(CCOc2ccc(F)cc2)CC1	12.7
Cc1ccccc1OCCN1CCN(C(=O)c2cccs2)CC1	13.5
O=C(c1cccs1)N1CCN(CCOc2ccccc2Cl)CC1	9.74
O=C(c1ccccc1)N1CCN(CCOc2ccccc2)CC1	38.8
O=C(CN1CCN(CCOc2ccc(Cl)cc2)CC1)Nc1ccccc1	4.38
CC(C)(C)c1ccc(OCCN2CCN(CC(=O)Nc3nccs3)CC2)cc1	63.2
N#Cc1ccc(OCCN2CCN(C(=O)c3ccccc3)CC2)cc1	4.23
Cc1ccc(OCCN2CCN(CC(=O)Nc3nccs3)CC2)cc1C	50.2
COc1ccc(OCCN2CCN(CC(=O)Nc3nccs3)CC2)cc1	9.13
Cc1ccc(NC(=O)CN2CCN(CCOc3ccccc3)CC2)cc1	16.1
CCCCc1oc2ccc(NS(C)(=O)=O)cc2c1C(=O)c1ccc(OCCCN(CCCC)CCCC)cc1 [DRONEDARONE HYDROCHLORIDE]	2.37
N#Cc1ccc(OCCN2CCN(C(=O)c3cccs3)CC2)cc1	10.2
O=C(CN1CCN(CCOc2ccccc2)CC1)Nc1ccccc1	28.6
O=C(CN1CCN(CCOc2ccc(OC(F)(F)F)cc2)CC1)Nc1ccccc1	7.33
COc1ccc(C(=O)N2CCN(CCOc3ccc(Cl)cc3)CC2)cc1	5.5
Cc1ccc(OCCN2CCN(C(=O)c3ccccc3)CC2)cc1	25.3
Cc1ccc(NC(=O)CN2CCN(CCOc3ccc(Cl)cc3)CC2)cc1	5.02
COc1ccc(OCCN2CCN(C(=O)c3cccs3)CC2)cc1	21.9
Cc1ccc(OCCN2CCN(CC(=O)Nc3nccs3)CC2)cc1	8.93
O=C(CN1CCN(CCOc2ccccc2)CC1)Nc1nccs1	29.3

The compounds below were run on Rattus norvegicus (assay: Inhibition of Cacl2-Ach-induced atrial fibrillation Sprague-Dawley rat model assessed as reduction in duration of atrial fibrillation at 1.25 mg/kg, ip during day 1 to day 3). Conditions: Cardiac atrium.
Type: functional, organism-based
Parameters: dose 1.25 mg/kg

SMILES	Activity
CCCCc1oc2ccc(NS(C)(=O)=O)cc2c1C(=O)c1ccc(OCCCN(CCCC)CCCC)cc1 [DRONEDARONE HYDROCHLORIDE]	inactive

What follows are compounds tested against T1, Potassium voltage-gated channel subfamily A member 5 (assay: Inhibition of human Kv1.5 channel expressed in HEK293 cells at 11 uM by whole cell patch clamp assay). Conditions: not given.
Type: cell-based

SMILES	inhibition [%]
CCOc1ccccc1OCCN1CCN(CC(=O)Nc2nccs2)CC1	11.9
CCOC(=O)c1ccc(OCCN2CCN(CC(=O)Nc3nccs3)CC2)cc1	32.1

The compounds below were run on Rattus norvegicus (assay: Inhibition of Cacl2-Ach-induced atrial fibrillation Sprague-Dawley rat model assessed as reduction in duration of atrial fibrillation at 1.25 mg/kg, ip during day 4 to day 7). Conditions: Cardiac atrium.
Type: functional, organism-based
Parameters: dose 1.25 mg/kg

SMILES	Activity
CCCCc1oc2ccc(NS(C)(=O)=O)cc2c1C(=O)c1ccc(OCCCN(CCCC)CCCC)cc1 [DRONEDARONE HYDROCHLORIDE]	Active

These compounds were tested on Rattus norvegicus (assay: Inhibition of Cacl2-Ach-induced atrial fibrillation Sprague-Dawley rat model assessed as increase in atrial effective refractory period at 1.25 mg/kg, ip). Conditions: Cardiac atrium.

SMILES	Activity
CCCCc1oc2ccc(NS(C)(=O)=O)cc2c1C(=O)c1ccc(OCCCN(CCCC)CCCC)cc1 [DRONEDARONE HYDROCHLORIDE]	Active
